The list is not random: actives were taken first. Their share in the collection is about 2.3%.
NadD block – NadD (S. aureus) enzyme inhibition | purified NadD enzyme, colorimetric absorbance read-out | inhibition, % at 20 µM | 360,000 tested, 0.78% active; in the data active = inhibition above about 26%
Scp-1 inhibitor – inhibitors of human Scp-1 phosphatase. 340,000 tested, 0.88% active. Q9GZU7. Recombinant Scp1, phosphopeptide, malachite green phosphate absorbance. inhibition, % at 20 µM;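 active = inhibition above about 50% at 20 µM, limit read from the data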;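 note: plate controls were DMSO wells with enzyme for no effect and wells lacking enzyme for full effect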
Target sequence (Q9GZU7 76-261 limits assumed): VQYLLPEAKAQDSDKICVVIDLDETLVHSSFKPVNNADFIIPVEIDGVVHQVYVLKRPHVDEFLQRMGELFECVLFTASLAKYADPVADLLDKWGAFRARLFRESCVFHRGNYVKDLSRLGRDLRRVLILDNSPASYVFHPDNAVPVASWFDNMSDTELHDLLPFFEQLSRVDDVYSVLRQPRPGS
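Test system: SCP-1 phosphatase catalytic domain, residues 76-261; measured by: colorimetric phosphate reagent with accelerator and stabiliser, absorbance at 630 nm; timing: enzyme reaction 45 min at room temperature, colour 5 min, stabilisation 30 min; also added: Phosphorylated 17-residue peptide substrate; compound dosing: one concentration, 20 µM, with 1.0% DMSO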
SUMO1-SIM PPI – SUMO1-SIM interaction modulation | inhibition, % at 20 µM | P63165 | 360,000 tested, 0.33% active | SUMO1 binding to a labelled peptide, TR-FRET, 1 h; in the data active = inhibition above about 37%
Target sequence (P63165 whole entry, looked up): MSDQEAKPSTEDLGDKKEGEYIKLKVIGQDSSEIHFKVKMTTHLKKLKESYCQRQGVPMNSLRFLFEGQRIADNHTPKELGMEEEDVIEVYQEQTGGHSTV
STEP inh – inhibitors of human striatal-enriched phosphatase STEP; P54829; recombinant STEP, OMFP fluorogenic substrate, fluorescence; inhibition, % at 20 µM; 360,000 tested, 0.25% active;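 active = inhibition at 20 µM, scaled per plate between control wells, above about 37%, limit read from the data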;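 note: 0% = DMSO with enzyme and substrate and 100% = substrate only without enzyme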
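Also added – OMFP at 25 µM · Test system – STEP tyrosine phosphatase · Technique – FITC-channel fluorescence of OMFP product · Schedule – 20 min at room temperature, dark · Evaluation – control-normalized % inhibition with plate pattern correction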
DNMT1 inh – inhibitors of human DNMT1; P26358; DNMT1 molecular beacon, Hinp1I cleavage, fluorescence; inhibition (reported as % activation of signal), % at 10 µM; 360,000 tested, 0.83% active; in the data active = inhibition above about 50%
LMPTP inh – LMPTP (human) inhibition; P24666; recombinant LMPTP-A, OMFP fluorogenic substrate, fluorescence intensity; inhibition, % at 20 µM; 360,000 tested, 0.22% active; AID 651560;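 active = compounds that cut the enzyme signal by at least half of the control window in the single-dose screen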;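 note: plate controls were DMSO wells with enzyme plus substrate for no effect and substrate without enzyme for full effect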
Target sequence (P24666 whole entry, looked up): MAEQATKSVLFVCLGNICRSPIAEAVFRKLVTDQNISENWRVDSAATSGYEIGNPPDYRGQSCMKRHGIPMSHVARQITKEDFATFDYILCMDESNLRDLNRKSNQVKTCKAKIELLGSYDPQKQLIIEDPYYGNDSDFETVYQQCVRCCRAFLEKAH
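Assay system: LMPTP-A enzyme. Input: 0.625 nM LMPTP-A final. Probe or stimulus: 400 µM OMFP. Compound dosing: single 20 µM dose. Schedule: 50 min dark incubation at room temperature. Detection: fluorescence intensity of OMFP turnover product. Read-out: percent inhibition versus substrate-only and uninhibited controls. Benchmarks: no-enzyme low control, uninhibited high control.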
Scp-1 conf – Scp-1 (human) inhibition, single-dose confirmed | recombinant SCP-1 catalytic domain, phosphate release, malachite green absorbance | inhibition, % at 20 µM | shares compounds with Scp-1 inhibitor | 2,500 tested, 61% active;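 note: plate controls were DMSO with enzyme for no effect and buffer wells lacking enzyme for full effect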
MG interference – colorimetric interference in Scp-1 counter-screen; Colorimetric interference counterscreen, malachite green absorbance 630 nm; apparent inhibition (interference), % at 20 µM; shares compounds with Scp-1 inhibitor; 2,500 tested, under 10 active;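 note: compounds added after enzyme reaction finished so only phosphate colour detection is probed; plate controls were DMSO wells with completed Scp-1 reaction for no effect and substrate wells lacking enzyme for full effect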
Scp1 DSF – Scp-1 (human) binding by thermal shift. shares compounds with Scp-1 inhibitor. Recombinant SCP1, Sypro Orange thermal shift Tm. thermal shift relative to vanadate control, % at 40 µM. 1,500 tested, 25% active;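 active = substances whose mean melting-temperature shift, as a percentage of the reference inhibitor's shift, reaches about 5.3%, limit read from the data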;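 note: 0% = Tm of DMSO wells and 100% = Tm with sodium orthovanadate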
Starred values were filed as active, the others as inactive.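 Rule for the calls, unless noted: active = inhibition of at least 30% at 20 µM; inactive = the rest.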

Results for CCOc1cccc(C(=O)Nc2ccccc2C(=O)N2CCOCC2)c1 ?
NadD block: -8.6; Scp-1 inhibitor: -14.9; SUMO1-SIM PPI: 2.0; STEP inh: -0.6; DNMT1 inh: 2.9; LMPTP inh: -1.6

How did CC(C)(c1ccccc1)c1ccc(OCc2ccc(C(=O)O)o2)cc1 do in these assays?
NadD block: 0.9; Scp-1 inhibitor: -7.6; SUMO1-SIM PPI: 9.3; STEP inh: -1.1; DNMT1 inh: 1.6; LMPTP inh: -1.3

How did CC1CCN(C(=O)CN2C(=O)C(=O)N(C(C)C)C2=O)c2ccccc2S1 (centres undefined) do in these assays?
NadD block: 3.6; Scp-1 inhibitor: -7.3; SUMO1-SIM PPI: 0.3; STEP inh: -2.1; DNMT1 inh: 4.5; LMPTP inh: -0.7

How did CCOC(=O)C1CCCN(c2c(NCCN3CCCCC3CC)c(=O)c2=O)C1 (centres undefined) do in these assays?
NadD block: 0.3; Scp-1 inhibitor: 56.8*; SUMO1-SIM PPI: 6.0; STEP inh: -2.0; DNMT1 inh: 0.3; LMPTP inh: 0.3; Scp-1 conf: -2.4; MG interference: -7.3

How did C[N+]1(C)CC2([N+](=O)[O-])CC=C(Oc3ccccc3)C([N+](=O)[O-])(C2)C1 (centres undefined) do in these assays?
NadD block: 11.8; Scp-1 inhibitor: 97.4*; SUMO1-SIM PPI: -4.6; STEP inh: 2.0; DNMT1 inh: 2.7; LMPTP inh: -0.2; Scp-1 conf: 87.1*; MG interference: -14.5; Scp1 DSF: -28.0

What do the screens show for `CC1CCCC(NC(=O)C2CCN(S(=O)(=O)c3cccc4nonc34)CC2)C1C` (centres undefined)?
NadD block: -8.9; Scp-1 inhibitor: 69.0*; SUMO1-SIM PPI: -2.5; STEP inh: -0.9; DNMT1 inh: 3.6; LMPTP inh: -1.2; Scp-1 conf: -8.4; MG interference: -16.7

How did COc1ccc(-n2c(C)cc(/C=C/c3nc(O)c([N+](=O)[O-])c(=O)[nH]3)c2C)cc1 do in these assays?
NadD block: 19.8; Scp-1 inhibitor: 65.5*; SUMO1-SIM PPI: 8.8; STEP inh: 3.0; DNMT1 inh: 44.3; LMPTP inh: 16.1; Scp-1 conf: 59.3*; MG interference: -17.5; Scp1 DSF: 4.7

Results for O=c1[nH]c(CSc2nc3ccccc3s2)nc2ccccc12 ?
NadD block: -5.3; Scp-1 inhibitor: -8.4; SUMO1-SIM PPI: 0.1; STEP inh: -1.3; DNMT1 inh: -0.5; LMPTP inh: 0.5

What do the screens show for `COc1ccc(CNC(=O)C(OC(=O)c2ccco2)c2ccccc2F)cc1` (centres undefined)?
NadD block: 0.4; Scp-1 inhibitor: 56.9*; SUMO1-SIM PPI: 0.6; STEP inh: 0.5; DNMT1 inh: -0.5; LMPTP inh: -1.0; Scp-1 conf: -16.6; MG interference: -13.4

How did CC(C)C[C@H](NC(=O)c1[nH]cnc1C(=O)Nc1ccc(CNC(=O)OC(C)(C)C)cc1)C(=O)OC(C)(C)C do in these assays?
NadD block: 16.6; Scp-1 inhibitor: -20.7; SUMO1-SIM PPI: 3.0; STEP inh: 1.3; DNMT1 inh: -34.7; LMPTP inh: 2.3

What do the screens show for `CCOC(=O)/C(CCC[N+](C)(CC)CC)=N\O`?
NadD block: 17.3; Scp-1 inhibitor: 98.7*; SUMO1-SIM PPI: -0.8; STEP inh: 0.2; DNMT1 inh: 5.0; LMPTP inh: -0.6; Scp-1 conf: -8.4; MG interference: -14.5

How did Cc1ccccc1-c1ccc(/C=C2/SC(N3CCOCC3)=NC2=O)o1 do in these assays?
NadD block: -3.6; Scp-1 inhibitor: 2.7; SUMO1-SIM PPI: -8.1; STEP inh: 1.0; DNMT1 inh: 0.1; LMPTP inh: 16.8

How did O=C(NCCc1ccccc1)c1ccc(-c2ccc(F)cc2)o1 do in these assays?
NadD block: -6.9; Scp-1 inhibitor: 26.4; SUMO1-SIM PPI: -4.5; STEP inh: -1.9; DNMT1 inh: 6.6; LMPTP inh: 0.7

How did O=C(c1ccc(Cn2c(=S)[nH]c3ccc(N4CCOCC4)cc3c2=O)cc1)N1CCN(c2ccc(F)cc2)CC1 do in these assays?
NadD block: 19.7; Scp-1 inhibitor: -8.9; SUMO1-SIM PPI: 21.2; STEP inh: 1.5; DNMT1 inh: -8.6; LMPTP inh: 2.6

Results for CC1=NN(c2ccc(C)cc2C)C(=O)C1C(c1ccccc1O)C1C(=O)N(c2ccc(C)cc2C)N=C1C (centres undefined) ?
NadD block: 21.4; Scp-1 inhibitor: 9.0; SUMO1-SIM PPI: 16.4; STEP inh: -2.5; DNMT1 inh: -10.7; LMPTP inh: 2.1

Results for COCCNC(=O)C1c2ccccc2C(=O)N(CCOC)C1c1ccc(F)cc1 (centres undefined) ?
NadD block: 2.4; Scp-1 inhibitor: 52.2*; SUMO1-SIM PPI: 3.5; STEP inh: -0.7; DNMT1 inh: -1.5; LMPTP inh: 4.4; Scp-1 conf: 3.5; MG interference: -2.1

What do the screens show for `O=C(CSc1nnc2scc(-c3ccccc3)n12)Nc1nsc(-c2ccccc2)n1`?
NadD block: 6.2; Scp-1 inhibitor: 71.3*; SUMO1-SIM PPI: 3.9; STEP inh: 6.6; DNMT1 inh: 17.2; LMPTP inh: 7.6; Scp-1 conf: 73.9*; MG interference: -7.9; Scp1 DSF: -19.1

What do the screens show for `Cc1ccc(-n2nnnc2SCC(=O)Nc2ccc3c(c2)OCCO3)cc1C`?
NadD block: -28.8; Scp-1 inhibitor: -0.3; SUMO1-SIM PPI: -0.5; STEP inh: -8.6; DNMT1 inh: 0.9; LMPTP inh: -0.3

How did O=C(O)CCc1ccc(-c2ccccc2)n1CC(=O)O do in these assays?
NadD block: 6.4; Scp-1 inhibitor: 4.5; SUMO1-SIM PPI: 1.7; STEP inh: 0.1; DNMT1 inh: 0.1; LMPTP inh: -0.5

Results for CN(C)c1ccc(CNC(=O)CCS(=O)(=O)c2ccc3c(c2)n(C)c(=O)c(=O)n3C)cc1 ?
NadD block: -1.7; Scp-1 inhibitor: 63.5*; SUMO1-SIM PPI: 22.5; STEP inh: 2.0; DNMT1 inh: 30.3; LMPTP inh: -0.6; Scp-1 conf: 25.0; MG interference: -12.0

How did CC(=O)c1ccc(NC(=O)c2cccc(N3C(=O)c4ccccc4C3=O)c2)cc1 do in these assays?
NadD block: -5.4; Scp-1 inhibitor: 96.5*; SUMO1-SIM PPI: 83.6*; STEP inh: 98.0*; DNMT1 inh: 40.2; LMPTP inh: 55.2*; Scp-1 conf: 47.6*; MG interference: -13.1; Scp1 DSF: -14.8

How did CC1(C)C2CC[C@]3(C)C(CC=C4[C@@H]5C[C@@](C)(CO)[C@@H]6C[C@@]5(CC[C@]43C)C(=O)O6)[C@@]2(C)CC[C@@H]1O (some centres undefined) do in these assays?
Scp-1 inhibitor: -4.3

How did Clc1ccc(C2[C@H]3CN(CC4CCCCC4)[C@H](c4ccccc4)C34CC2(c2ccccc2)C4)cn1 (some centres undefined) do in these assays?
NadD block: 13.1; Scp-1 inhibitor: 15.2; SUMO1-SIM PPI: -0.6; STEP inh: 4.3; DNMT1 inh: 5.3; LMPTP inh: 1.1
